We go through five molecules from BindingDB's records for doi:10.1021/jm701271y (Wyeth Research, 2008).

Signal transducer and activator of transcription 3, sequence (P40763 whole entry): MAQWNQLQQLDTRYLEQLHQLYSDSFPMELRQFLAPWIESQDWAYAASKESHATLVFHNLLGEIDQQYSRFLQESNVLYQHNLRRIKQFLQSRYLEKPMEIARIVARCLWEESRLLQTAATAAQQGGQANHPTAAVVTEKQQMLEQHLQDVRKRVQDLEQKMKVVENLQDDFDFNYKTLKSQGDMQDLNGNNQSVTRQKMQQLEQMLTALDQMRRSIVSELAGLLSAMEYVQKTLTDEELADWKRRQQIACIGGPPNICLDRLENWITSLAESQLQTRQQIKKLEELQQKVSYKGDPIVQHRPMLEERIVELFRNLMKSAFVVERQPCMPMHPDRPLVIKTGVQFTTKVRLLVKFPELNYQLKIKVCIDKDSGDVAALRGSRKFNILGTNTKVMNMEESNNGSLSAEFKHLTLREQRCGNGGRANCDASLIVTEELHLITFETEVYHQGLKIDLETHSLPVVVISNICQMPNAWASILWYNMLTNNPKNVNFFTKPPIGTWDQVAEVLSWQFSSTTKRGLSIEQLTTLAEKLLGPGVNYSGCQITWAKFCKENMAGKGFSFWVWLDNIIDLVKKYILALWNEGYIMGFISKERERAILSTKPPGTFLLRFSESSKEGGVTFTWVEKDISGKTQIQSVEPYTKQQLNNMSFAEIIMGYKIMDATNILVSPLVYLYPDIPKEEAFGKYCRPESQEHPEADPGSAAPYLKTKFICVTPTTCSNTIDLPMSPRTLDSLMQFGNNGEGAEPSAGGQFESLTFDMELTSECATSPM

The target in the assay is Signal transducer and activator of transcription 3 (Homo sapiens, UniProt P40763). As to the kind of experiment: Inhibition of STAT3 Y705 phosphorylation in human U266 cells by Western blot analysis. A digest of the protocol:
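Steady-state phosphorylation: exponentially growing U266 cells (1 × 10⁶ cells at 2 × 10⁵ cells/mL, RPMI1640 + 10% FBS) were treated with compound for 1 h. Cells were lysed in PhosphoSafe reagent with protease inhibitors. Western blot used primary antibodies (1:1000, 2 h) and fluorescent secondaries (1 h) at room temperature. A representative blot from several repeats is shown.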
For orientation: A western blot detects proteins with antibodies after separation by electrophoresis.
In general, EC50 refers to the concentration giving half of the maximal effect. A low value points to a more potent agent. `CCOC(=O)c1cn(-c2c(F)c(F)c(F)c(F)c2F)c2c(F)c(F)c(F)c(F)c2c1=O` [Ethyl 5,6,7,8-tetrafluoro-4-oxo-1-(pentafluorophenyl)-1,4-dihydroquinoline-3-carboxylate] displayed an EC50 of 4600 nM. As to `N#Cc1c(F)c(F)c(-n2cc(C(=O)OCc3ccccc3)c(=O)c3cc(F)c(F)c(F)c32)c(F)c1F` [Benzyl 1-(4-Cyano-2,3,5,6-tetrafluorophenyl)-6,7,8-trifluoro-4-oxo-1,4-dihydroquinoline-3-carboxylate], the response was half-maximal at 130 nM (EC50). `N#Cc1c(F)c(F)c(-n2cc(C(=O)NCc3ccc(F)cc3)c(=O)c3cc(F)c(F)c(F)c32)c(F)c1F` [1-(4-Cyano-2,3,5,6-tetrafluorophenyl)-6,7,8-trifluoro-N-(4-fluorobenzyl)-4-oxo-1,4-dihydroquinoline-3-carboxamide]: a half-maximal response (EC50) required 200 nM.

In the case of `O=C(O)c1cn(-c2c(F)c(F)c(F)c(F)c2F)c2c(F)c(F)c(F)c(F)c2c1=O` [5,6,7,8-Tetrafluoro-4-oxo-1-(pentafluoro-phenyl)-1,4-dihydroquinoline-3-carboxylic acid], the 50% effective concentration (EC50) amounted to 46000 nM. As for `CCOC(=O)c1cn(-c2c(F)c(F)c(C#N)c(F)c2F)c2c(F)c(F)c(F)cc2c1=O` [Ethyl 1-(4-Cyano-2,3,5,6-tetrafluorophenyl)-6,7,8-trifluoro-4-oxo-1,4-dihydroquino-line-3-carboxylate], the figure is 170 nM.
